Results pooled from the literature.
Compare with care: the assays were run in different laboratories.
Target: Serine/threonine-protein kinase Nek9 (NEK9, Homo sapiens, UniProt Q8TD19)
One construct used (Q8TD19 1-979): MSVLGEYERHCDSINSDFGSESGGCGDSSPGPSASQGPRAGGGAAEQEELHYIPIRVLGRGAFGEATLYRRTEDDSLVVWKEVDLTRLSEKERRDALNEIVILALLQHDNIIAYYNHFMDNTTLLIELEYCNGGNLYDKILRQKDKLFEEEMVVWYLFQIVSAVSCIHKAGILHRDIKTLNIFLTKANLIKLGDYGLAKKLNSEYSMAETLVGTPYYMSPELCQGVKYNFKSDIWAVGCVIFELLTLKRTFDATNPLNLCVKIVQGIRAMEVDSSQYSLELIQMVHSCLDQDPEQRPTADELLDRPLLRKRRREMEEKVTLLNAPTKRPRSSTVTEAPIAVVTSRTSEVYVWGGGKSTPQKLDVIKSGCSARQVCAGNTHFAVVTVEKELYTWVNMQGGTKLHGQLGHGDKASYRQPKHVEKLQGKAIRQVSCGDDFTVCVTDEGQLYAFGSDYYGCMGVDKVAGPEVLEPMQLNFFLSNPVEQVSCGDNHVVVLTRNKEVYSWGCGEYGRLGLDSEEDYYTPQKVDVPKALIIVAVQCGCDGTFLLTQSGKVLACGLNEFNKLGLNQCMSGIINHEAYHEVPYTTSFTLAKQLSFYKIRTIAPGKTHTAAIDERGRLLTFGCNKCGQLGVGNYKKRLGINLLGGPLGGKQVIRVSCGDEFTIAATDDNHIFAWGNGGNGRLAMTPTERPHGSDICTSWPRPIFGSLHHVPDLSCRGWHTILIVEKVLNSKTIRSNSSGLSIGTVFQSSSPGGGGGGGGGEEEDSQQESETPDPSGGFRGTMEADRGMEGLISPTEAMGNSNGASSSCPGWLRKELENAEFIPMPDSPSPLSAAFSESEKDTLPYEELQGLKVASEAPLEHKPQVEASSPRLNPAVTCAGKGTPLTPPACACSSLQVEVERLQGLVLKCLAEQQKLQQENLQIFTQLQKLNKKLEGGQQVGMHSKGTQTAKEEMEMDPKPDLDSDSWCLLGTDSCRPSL

| Structure (SMILES) | test | setting | remaining binding [%] |
| --- | --- | --- | --- |
| O=C(NCC1CCOCC1)c1n[nH]cc1NC(=O)c1c(F)cccc1F | binding, competition with immobilised ligand | 1 µM | 92 |
| C[C@H](c1ccc(F)cc1)N(Cc1cccc(C(=O)O)c1)C(=O)c1cnc2ccccc2c1 | cell-free assay, competition with immobilised ligand | 1 µM | 100 |
| c1cnn2ncc(-c3ccnc(N4CCC45COC5)n3)c2c1 | binding | 1 µM | 82 |
| O=C1NC(c2ccccn2)Sc2ccccc21 (stereo not shown) | cell-free assay, competition with immobilised ligand | 1 µM | 75 |
| Cc1cnn2ncc(-c3ccnc(N(C)C)n3)c2c1 | binding | 1 µM | 100 |
| CC(=O)Nc1c(C(C)=O)c(=O)n(C)c2nc(-c3ccc(Cl)cc3Cl)c(-c3ccc(Cl)cc3)cc12 | cell-free assay, competition with immobilised ligand | 1 µM | 100 |
| CNC(=O)[C@@H]1CC[C@@H](n2c(-c3ccc4cnccc4c3)nc3ccc(C(=O)NCc4cccc(C(N)=O)c4)cc32)C1 | binding, competition with immobilised ligand | 1 µM | 100 |
| Cn1nc(C(=O)NCc2ccc(C(=O)O)cc2)cc1-c1ccc2[nH]ccc2c1 | cell-free assay, competition with immobilised ligand | 0.1 µM | 99 |
| c1cncc(-c2cccc(Nc3nccc(NC4CCCCC4)n3)c2)c1 | binding, competition with immobilised ligand | 10 µM | 95 |
| O=C(c1ccc(Nc2ncc(Cl)c(-c3ccc(Cl)s3)n2)cc1)N1CCC(N2CCCC2)CC1 | binding, competition with immobilised ligand | 1 µM | 23 |
| Cc1c(NC(=O)c2cc(C(N)=O)nc3cc(F)ccc23)c(C(F)(F)F)nn1Cc1ccc(C#N)cc1 | cell-free assay, competition with immobilised ligand | 1 µM | 95 |
| C=CC(=O)N1CCC(C(=O)NCC(=O)N2CCN(c3nc(-c4cnc(N)nc4C(F)F)nc(N4CCOCC4)n3)CC2)CC1 | binding, competition with immobilised ligand | 1 µM | 100 |
| CCCOc1ccc([C@H]2[C@H](C(=O)O)[C@@H](c3ccc4c(c3)OCO4)CN2CC(=O)Nc2c(CC)cccc2CC)cc1 | cell-free assay, competition with immobilised ligand | 1 µM | 95 |
| Nc1ncc2c(n1)-c1c([nH]c3ccc(C#CC4CC4)cc13)CCCC2 | binding, competition with immobilised ligand | 1 µM | 91 |
| F[C@@H]1CCN(c2nccc(-c3cnn4ncccc34)n2)C1 | binding | 1 µM | 100 |
| COc1ncc2cc3ccccc3nc2c1C#N | cell-free assay, competition with immobilised ligand | 5 µM | 95 |
| C[C@H]1CCN(c2nccc(-c3cnn4ncccc34)n2)C1 | binding | 1 µM | 100 |
| Cc1c(C(=O)O)cc(-c2ccc(C3CCNCC3)cc2)c2ccc(-c3ccc(C(F)(F)F)cc3)cc12 | binding, competition with immobilised ligand | 1 µM | 100 |
| O=C(c1ccc(Nc2ncc(Cl)c(-c3cc4ccccc4s3)n2)cc1)N1CCC(N2CCCC2)CC1 | binding, competition with immobilised ligand | 1 µM | 33 |
| N[C@@H]1CCN(c2nccc(-c3cnn4ncccc34)n2)C1 | binding | 1 µM | 100 |
| O=C(NCCCN1CCOCC1)c1ccc(Nc2ncc(Cl)c(-c3ccc(Cl)s3)n2)cc1 | binding, competition with immobilised ligand | 1 µM | 13 |
| CN(CCCC(F)(F)F)c1nccc(-c2cnn3ncccc23)n1 | binding | 1 µM | 100 |
